Bioassay records (PubChem)
The list is not random: actives were taken first. Their share in the collection is about 2.7%.
TPT1 inhibitor – inhibitors of Candida albicans tRNA 2'-phosphotransferase TPT1; recombinant caTPT1, FP RNA substrate dephosphorylation; inhibition, % at 5 µM; actives 0.81% (n = 300,000); AID 1962;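 active means inhibition above the mean of all tested compounds plus 3 SD, set per screening campaign, cut at about 24% in these data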;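 further: plate controls were DMSO alone for no effect and ferristatin control at 100 nM for full effect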
HNF4A DNA FP – change in binding of human HNF4 alpha to DNA. actives 0.3% (n = 360,000). HNF4a-FITC DNA binding, fluorescence polarization, 1 h. AID 1224865. P41235. activity change, % at 10 µM; in the data active means activity change above about 30%, passing the limit was not always enough
CSN inh – blocks human CSN-mediated cullin deneddylation; Q92905; Purified CSN, SCF-Nedd8-OG deneddylation, fluorescence polarization; inhibition, % at 12.5 µM; actives 0.38% (n = 360,000);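 active means pattern-corrected inhibition above about 35%, with an unprinted fluorescence ratio check between 0.5 and 1.5, limit read from the data, passing the limit was not always enough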;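 further: 0% = enzyme with substrate and 100% = substrate without enzyme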
Target sequence (Q92905 whole entry, looked up, one chain of several): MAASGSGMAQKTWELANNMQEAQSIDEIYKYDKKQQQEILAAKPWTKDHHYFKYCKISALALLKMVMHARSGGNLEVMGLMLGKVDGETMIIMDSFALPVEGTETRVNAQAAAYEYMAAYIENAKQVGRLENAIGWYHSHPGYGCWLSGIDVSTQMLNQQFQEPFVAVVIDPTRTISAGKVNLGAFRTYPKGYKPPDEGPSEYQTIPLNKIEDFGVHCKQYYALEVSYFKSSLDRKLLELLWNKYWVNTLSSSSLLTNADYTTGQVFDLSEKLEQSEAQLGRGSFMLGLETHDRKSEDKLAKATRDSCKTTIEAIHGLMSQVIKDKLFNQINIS
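Test system: purified human Csn5 enzyme expressed in HEK293T cells. Amount: 0.24 nM enzyme. Reagent: SCFSkp2-Nedd8OG substrate at 10 nM final. Schedule: 90 min incubation of compound, enzyme and substrate at room temperature. Detection: fluorescence polarization. Read-out: % inhibition of substrate cleavage by Csn5.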
Rpn11 block – blocks the human proteasome subunit Rpn11; O00487; human 26S proteasome, Ub4-pepOG fluorescence polarization; 20S core pre-blocked with epoxomicin; inhibition, % at 20 µM; actives 0.59% (n = 360,000); AID 588493;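 active means inhibition at 20 µM, scaled to each plate's controls, above about 33%, limit read from the data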
NadD inh – blocks S. aureus nicotinate mononucleotide adenylyltransferase. purified NadD enzyme, colorimetric absorbance read-out. inhibition, % at 20 µM. actives 0.78% (n = 360,000); in the data active means inhibition above about 26%
PP1 counter – PP1-alpha (human) inhibition in PP5 counter-screen | P62136 | purified PP1alpha, OMFP fluorescence | inhibition, % at 6.7 µM | actives 0.9% (n = 320,000) | AID 2235;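 active means inhibition above the mean inhibition of all tested compounds plus 3 SD, computed separately for each screening campaign, cut at about 15% in these data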
TPT1 inh confirm – TPT1 (C. albicans) inhibition, confirmation; shares compounds with TPT1 inhibitor; recombinant caTPT1, fluorescence polarization, RNase T1 coupled; inhibition, % at 5 µM; actives 74% (n = 2,400);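 active means inhibition above the primary screen limit, the mean inhibition of all tested compounds plus 3 SD, cut at about 25% in these data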
RNase T1 counter – blocks Aspergillus oryzae RNase T1, a TPT1 counter-screen. shares compounds with TPT1 inhibitor. actives 83% (n = 2,400). AID 2153. inhibition, % at 5 µM. RNase T1 cleavage, fluorescence polarization, 1536-well;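 active means inhibition above the solvent-only control well mean plus 3 SD, limit set per screening run, cut at about 23% in these data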;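 further: plate controls were DMSO wells with enzyme for no effect and wells without RNase T1 for full effect; inhibitors block cleavage so intact labeled substrate keeps polarization high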
Target sequence (P00651 whole entry, looked up): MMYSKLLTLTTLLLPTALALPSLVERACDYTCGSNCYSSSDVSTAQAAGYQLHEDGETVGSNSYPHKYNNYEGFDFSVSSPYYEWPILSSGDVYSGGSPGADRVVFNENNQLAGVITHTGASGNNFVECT
* = called active by the depositor; · = no result shown.

SMILES	TPT1 inhibitor	HNF4A DNA FP	CSN inh	Rpn11 block	NadD inh	PP1 counter	TPT1 inh confirm	RNase T1 counter
COc1ccc(Nc2ccc(S(=O)(=O)N3CCCCC3)cc2[N+](=O)[O-])cc1	66.9*	-3.8	-2.3	-3.1	0.4	2.7	5.9	9.2
COc1ccc(-c2cc(C#N)nc(N3CCN(C)CC3)n2)cc1	-1.1	3.3	1.4	-2.2	-21.2	-0.7	·	·
CN1OC[C@@H]2CN(Cc3ccccc3)[C@H](c3cccc(-c4ccc(C#N)cc4)c3)C[C@@H]21	·	0.4	-3.9	3.9	8.8	·	·	·
CN(CC(=O)Nc1ccc(F)cc1)C(=O)CN1C(=O)c2cccc([N+](=O)[O-])c2C1=O	·	2.0	0.1	-2.3	-1.3	-5.8	·	·
CN(C(=O)CN1C(=O)c2ccccc2S1(=O)=O)C1CCCCC1	·	-2.0	4.2	4.3	1.6	·	·	·
N#CC1CC(c2ccc([N+](=O)[O-])cc2)=NN1c1ccc([N+](=O)[O-])cc1 (centres undefined)	73.0*	87.0	23.2	·	12.6	0.7	91.0*	97.3*
COc1cccc(S(=O)(=O)Nc2ccc(C(=O)NCc3ccco3)cc2)c1	28.5*	-1.9	4.6	-0.3	-3.6	-3.7	6.0	9.2
CCCc1cc(C(=O)Cc2ccc(C(=O)OCC)o2)c(O)cc1O	24.2*	16.6	8.0	27.1	6.2	-3.2	20.5	29.6*
O=C1NN(c2ccccc2)C(=O)/C1=C\c1cccc(OC(=O)c2cccs2)c1	-1.1	-4.0	8.5	7.1	12.9	4.3	·	·
O=C(Nc1ccccc1)c1ccc(NCCc2ccccc2)c([N+](=O)[O-])c1	45.4*	152.4	133.0	·	3.7	1.8	104.9*	115.1*
COc1ccc(NC2=Nc3cccc4cccc2c34)cc1OC	33.1*	10.4	8.7	26.5	-4.1	-4.5	31.2*	39.5*
CC(=O)c1ccc(OCc2cc(C(=O)N3CCCCC3c3cccnc3)no2)cc1 (centres undefined)	1.8	-0.4	0.4	2.9	-3.0	-3.6	·	·
Cc1ccc(NC(=O)CN(C)C(=O)c2cccnc2Nc2cccc(C(F)(F)F)c2)cc1	1.6	0.1	3.6	0.3	2.5	9.6	·	·
CC(C)N1CCC2(CC1)C(C#N)=C(N)NC(S)=C2C#N	67.8*	·	·	·	·	-4.5	37.7*	47.0*
CCOC(=O)/C=c1\s/c(=C\c2c(OCC)ccc3ccccc23)c(=O)n1CC(=O)NCC1CCCO1 (centres undefined)	24.7*	15.2	8.6	·	-10.4	0.1	18.7	32.2*
O=[N+]([O-])c1ccc(Cl)c(C[n+]2cccc3ccccc32)c1	58.9*	3.5	5.9	38.0	-1.6	-1.2	11.5	19.0
Cc1ccc2nc(NC(=O)CSCC(=O)OCC(=O)c3ccccc3)sc2c1	30.1*	-0.5	-2.7	2.0	-3.4	-0.2	8.7	13.8
CCN(CC)c1ccc2cc(S(=O)(=O)c3ccc(C)cc3)c(=O)oc2c1	69.6*	49.5*	-2.2	-153.8	-0.7	0.7	71.5*	81.0*
CC1CC(C)CN(C(=O)COC(=O)Cc2ccc(Br)cc2)C1 (centres undefined)	-3.8	2.5	-2.5	-3.7	0.3	-1.9	·	·
Cc1ccc2c(CSc3nc4ccccc4c(=O)n3CCCO)cc(=O)oc2c1C	32.0*	3.2	4.0	5.9	-6.0	10.7	5.0	9.4
COc1cccc(/C=N/NC(=O)c2oc3nc(-c4ccccc4)cc(-c4ccco4)c3c2N)c1	82.0*	38.6*	5.0	·	8.8	5.2	86.0*	97.1*
Cc1ccc(S(=O)(=O)Oc2ccc(/C=C3/C(=N)N4C(=NC3=O)SN=C4S(C)(=O)=O)cc2)cc1	5.1	0.7	6.8	6.4	10.4	-1.1	·	·
O=C(C1=NN(c2ccccc2)C2C(=O)N(c3cccc(Cl)c3)C(=O)C12)c1ccccc1 (centres undefined)	33.4*	9.6	5.6	-30.9	11.6	3.9	36.6*	51.3*
CN(Cc1ccccc1)c1ccc(C(CC(N)=O)NC(=O)c2ccc(Br)cc2)cc1[N+](=O)[O-] (centres undefined)	2.0	3.2	-3.7	-8.8	1.1	10.6	·	·
CCCN1CCC2(CC1)C(C#N)=C(N)Oc1c2sc2nc(C)cc(C)c12	24.1*	1.2	-2.0	6.5	-5.3	-0.8	19.3	27.4*
